Screening results (PubChem BioAssay)
Shown are actives, neighbours in structure and some others; about 0.72% of the full set was active somewhere.
bIAP inh: bovine intestinal alkaline phosphatase inhibitors, primary screen, selectivity assay for TNAP inhibitor project, biochemical, bovine IAP, CDP-star luminescence; purified bovine IAP, 30 min; inhibition, % at 20 µM; 190,000 tested, under 10 active; AID 1019, 2008;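 active means over 50% inhibition of intestinal alkaline phosphatase at 20 µM in the single-dose screen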
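Assay system – bovine IAP enzyme · Quantity – bovine IAP at 1/65,000,000 final dilution · Detection – CDP-star luminescence signal · Times – 30 min reaction at room temperature · Also added – CDP-star substrate at 30 µM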
hIAP block: human IAP inhibitors, primary screen, biochemical, luminescence, uHTS | Intestinal-type alkaline phosphatase (Homo sapiens), P09923 | purified IAP, CDP-Star luminescence, 30 min | inhibition, % at 10 µM | hit rate 0.12% among 330,000;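 active means inhibition reaching a set limit with compound at 10 µM in the primary screen, cut at about 35% in these data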
Target sequence (P09923 whole entry, looked up): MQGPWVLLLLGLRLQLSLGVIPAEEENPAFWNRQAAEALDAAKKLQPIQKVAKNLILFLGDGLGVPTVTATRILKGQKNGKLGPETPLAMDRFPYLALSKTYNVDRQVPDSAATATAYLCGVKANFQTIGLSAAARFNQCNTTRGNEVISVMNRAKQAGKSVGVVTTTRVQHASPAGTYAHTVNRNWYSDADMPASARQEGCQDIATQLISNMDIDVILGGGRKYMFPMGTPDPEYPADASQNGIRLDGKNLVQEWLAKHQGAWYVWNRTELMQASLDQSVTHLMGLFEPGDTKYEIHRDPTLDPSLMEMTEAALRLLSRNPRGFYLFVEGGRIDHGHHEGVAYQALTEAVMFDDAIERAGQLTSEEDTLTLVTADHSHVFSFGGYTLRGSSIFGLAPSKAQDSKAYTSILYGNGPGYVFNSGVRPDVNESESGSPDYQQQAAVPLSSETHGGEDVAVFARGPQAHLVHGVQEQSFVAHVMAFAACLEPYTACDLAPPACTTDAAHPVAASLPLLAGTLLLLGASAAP
mIAP act: activators of mouse IAP, primary screen, biochemical, luminescence, uHTS; intestinal alkaline phosphatase [Mus musculus]; activation factor at 10 µM; muIAP, CDP-Star luminescence, 30 min; active compounds read high; 1 = vehicle-only enzyme signal, 0 = enzyme-free wells; hit rate 0.24% among 330,000;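 active means activation factor of at least 2 at 20 µM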
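Assay system: mouse IAP enzyme / Compound: DMSO-dissolved test compounds / Timing: 30 min, room temperature / Measured by: luminescence from enzymatic CDP-Star hydrolysis / Control set: DMSO-only wells, enzyme-free buffer wells as negative control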
bIAP activator: bovine intestinal alkaline phosphatase activators, primary screen, biochemical, bovine IAP, CDP-star luminescence | AID 1016, 2008 | alkaline phosphatase, intestinal [Bos taurus] | hit rate 0.17% among 200,000 | purified bovine IAP, 30 min; active compounds read high; fold of DMSO-control signal, blank-subtracted | activation factor at 20 µM;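 active means activation factor of 2 or more at 20 µM, a signal rise over negative controls twice the positive control's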
hIAP activ: human IAP activators, primary screen, biochemical, luminescence, uHTS | purified human IAP, CDP-Star luminescence, 30 min; active compounds read high; 1 = vehicle-only enzyme, 0 = enzyme-free background | activation factor at 10 µM | hit rate 0.16% among 330,000 | AID 2524, 2010;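 active means activation factor of the enzyme at least 2-fold when tested at 20 µM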
mIAP block: inhibitors of mouse IAP, primary screen, biochemical, luminescence, uHTS | intestinal alkaline phosphatase [Mus musculus] | purified mouse IAP, CDP-Star luminescence, 30 min | inhibition, % at 10 µM | hit rate 0.2% among 330,000 | AID 2806, 2010;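 active means inhibition of at least 40% at 10 µM in the primary screen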
mIAP inh conf: inhibitors of mouse IAP, confirmation, biochemical, luminescence, single concentration; shares compounds with mIAP block; purified mouse IAP, CDP-Star luminescence, 30 min; inhibition, % at 10 µM; hit rate 4.7% among 11,000;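 active means inhibition of at least 40% at 10 µM in either of the two replicates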
Numbers stand for hits; i = inactive; nt = no result given; ! = a repeat was not active.

SMILES	bIAP inh	hIAP block	mIAP act	bIAP activator	hIAP activ	mIAP block	mIAP inh conf
CCOC(=O)C1=C(C)N=c2s/c(=C/c3cccc([N+](=O)[O-])c3O)c(=O)n2C1c1ccc(OC)cc1OC (stereo unspecified)	nt	i	i	nt	i	43.2	44.4
O=C(Nc1ccc(F)c(Cl)c1)C1CC(=O)n2c(nc3ccccc32)N1 (stereo unspecified)	i	i	2.83	i	i	i	i
O=C(Nc1ccccc1)Nc1ccc(Br)cc1F	i	i	i	i	i	i	nt
Cc1nn(-c2ccccc2)c(C)c1NC(=O)COC(=O)c1ccc(Cl)c(S(N)(=O)=O)c1	nt	i	i	nt	i	i	nt
O=C(Nc1ccc(OC(F)F)cc1)Nc1cccc(C(F)(F)F)c1	i	i	3.22	i	i	i	i
O=C1/C(=C/c2ccco2)SC(=S)N1CCC(=O)N1CCCCC1CCO (stereo unspecified)	nt	i	i	nt	i	47	57
O=C(NCCc1ccc(Cl)cc1)C1CCCN1C(=O)Nc1ccccc1 (stereo unspecified)	nt	i	i	nt	i	i	nt
O=C1/C(=C/c2ccco2)SC(=S)N1CC1CCCO1 (stereo unspecified)	nt	i	i	nt	i	48	54
Cc1ccccc1OCCC(=O)OCC(=O)Nc1c(C)nn(-c2ccccc2)c1C	nt	i	i	nt	i	i	nt
O=C(CC(C(=O)O)c1ccc(Cl)cc1)c1ccc(Br)cc1 (stereo unspecified)	nt	i	i	nt	i	i	nt
C#CCOCCOCCOCCNc1nc(N2CCN(C(=O)CCCCCCCCCCNC(=O)[C@H](CCCCN)n3cc(C)nn3)CC2)nc(N2CCN(C(=O)CCCCCCCCCCNC(=O)[C@@H]([C@H](C)CC)n3cc(CCCCCN)nn3)CC2)n1	nt	i	2.96	nt	i	i	i
O=C(NCCCN1CCOCC1)c1cc(S(=O)(=O)N2CCOCC2)ccc1Cl	nt	i	i	nt	i	i	nt
Cc1ccc(NC(=O)COc2cccc(-n3cnnn3)c2)cc1S(=O)(=O)N1CCOCC1	nt	i	i	nt	i	i	nt
O=C(CCN1CCOCC1)N1CCCC(Nc2cccc(F)c2)C1 (stereo unspecified)	nt	i	i	nt	i	i	nt
Nc1ncnc2oc(-c3ccco3)c(-c3ccco3)c12	i	i	i	i	i	71	75
Cc1ccc(C)c(S(=O)(=O)Nc2ccc(O)c(Sc3ncn[nH]3)c2)c1	nt	i	i	nt	i	75	82
CCOc1cc(/C=C2\SC(=S)N(Nc3ccccc3)C2=O)ccc1O	i	i	i	i	i	44	47
CN(C)C1=NC(=O)/C(=C/c2ccc(-c3ccc(S(N)(=O)=O)cc3)o2)S1	nt	i	i	nt	i	50	50
O=c1oc(/C=C/c2ccco2)nc2sc3c(c12)CCC3	i	i	i	i	i	63	62
CC(=O)Nc1nc(-c2cccc3ccccc23)cs1	nt	i	i	nt	i	i	nt
CC(C)(C)N(NC(=O)Nc1ccc(Cl)c(Cl)c1)C(=O)c1ccccc1	i	i	6.8	i	i	i	i
COc1ccc(C2CC(c3ccccc3Cl)=NN2c2ccc(S(N)(=O)=O)cc2)cc1 (stereo unspecified)	nt	nt	2.2	nt	nt	i	i
Cc1ccc(N2C(=O)/C(=C\c3ccco3)SC2=S)cc1	i	i	i	i	i	55	65
COC(=O)C(NC(=O)CCc1c(C)nc2c(c(C)nn2-c2ccccc2)c1C)C(C)C (stereo unspecified)	nt	i	i	nt	i	i	nt
CN1CCN(S(=O)(=O)c2ccc3[nH]c(=O)oc3c2)CC1	i	i	i	i	i	42.6	58.6
SMILES	bIAP inh	hIAP block	mIAP act	bIAP activator	hIAP activ	mIAP block	mIAP inh conf
O=c1c(O[C@H]2O[C@@H](CO)[C@H](O)[C@@H](O)[C@@H]2O)c(-c2ccc(O)cc2)oc2cc(O)cc(O)c12	nt	i	i	nt	i	i	nt
O=C(CCCc1ccccc1)Nc1ccnn1C1CCN(Cc2ccccc2F)CC1	nt	i	i	nt	i	i	nt
CN(CC(=O)Nc1cccc(F)c1)C(=O)CC1CCCCC1	nt	i	i	nt	i	i	nt
O=C(CCc1ccccc1)NC1(Cc2ccccc2)CCN(CCCc2ccccc2)C1=O (stereo unspecified)	nt	i	i	nt	i	i	nt
C=CCn1c(SCC(=O)Nc2ccc(N3CCOCC3)cc2)nc2ccccc2c1=O	nt	i	i	nt	i	i	nt
O=C(CCc1nnc2ccc(NCc3ccco3)nn12)Nc1ccc(F)cc1F	nt	i	i	nt	i	i	nt
C#CCOCCOCCOCCNc1nc(N2CCN(C(=O)CCCCCCCCCCNC(=O)Cn3cc(CCCCCN)nn3)CC2)nc(N2CCN(C(=O)CCCCCCCCCCNC(=O)[C@H]([C@@H](C)CC)n3cc(CCCCCN)nn3)CC2)n1	nt	i	4.08	nt	i	i	i
O=C(N/N=C/c1ccc(OC(=O)c2ccccc2Cl)cc1)c1ccccn1	nt	i	i	nt	i	i	nt
CCCCCCNC(=O)N[C@@H](C(=O)NCCC[C@H]1CN2C(=NC[C@@H]2Cc2ccccc2)N1CCc1cccc(OC)c1)C(C)C	nt	i	3.3	nt	i	i	i
CCOc1cccc(/C=C2\NC(=S)N(c3ccccc3)C2=O)c1O	nt	i	i	nt	i	i	nt
CCCOc1ccc(C(=O)Nc2ccc(S(=O)(=O)N3C[C@@H]4C[C@@H](C3)c3cccc(=O)n3C4)cc2)cc1	nt	i	i	nt	i	i	nt
COc1ccc(C(=O)Nc2ccccc2C(=O)NC(Cc2c[nH]c3ccccc23)C(=O)O)cc1 (stereo unspecified)	i	i	i	i	i	i	nt
O=C1/C(=C\c2ccco2)NC(=S)N1c1ccccc1	i	i	i	i	i	i	nt
CCN(CC)C(=O)COc1ccc(S(=O)(=O)N2CCCC2)cc1	nt	i	i	nt	i	i	nt
CC(C)C(OC(=O)C1=Cc2ccccc2OC1)C(=O)NC1CCCC1 (stereo unspecified)	i	i	i	i	i	i	nt
CCOC(=O)c1c(C)[nH]c(C(=O)N/N=C\c2ccccc2O)c1C	i	nt	nt	i	nt	nt	nt
O=C(CSc1nnc(-c2ccc(F)cc2)o1)N1CCCC1	nt	i	i	nt	i	i	nt
N#Cc1c2c(c(NCc3ccco3)n3c1nc1ccccc13)CCC2	i	i	i	i	i	50	57
S=c1[nH]nc(-c2ccco2)n1/N=C/C=C/c1ccco1	i	i	i	i	i	69	70
CC(=O)c1ccc(N2CCN(C(=S)NCCCN(C)C)CC2)cc1	i	i	i	i	i	i	nt
Cc1cc(-c2csc(NC(=O)c3ccc(=O)[nH]c3)n2)c(C)n1Cc1ccco1	nt	i	i	nt	i	48	65
O=C(N/N=C/c1cccs1)c1[nH]ncc1Br	nt	i	i	nt	i	i	nt
C=Cc1c(C)c2cc3[nH]c(cc4nc(cc5nc(cc1[nH]2)C(C)=C5CCC(=O)O)C(CCC(=O)O)=C4C)c(C)c3C=C	nt	i	i	nt	i	42!	42
CCOc1ccc(S(=O)(=O)Nc2ccc(O)c(Sc3ncn[nH]3)c2)cc1	i	i	i	i	i	44	62
OC[C@@H]1[C@@H](c2ccccc2)C(c2cccc(Cl)c2)=NN1c1ccccc1	nt	nt	2.5	nt	nt	i	i
